ChEMBL document CHEMBL4138274, “Multiflorumisides A-G, Dimeric Stilbene Glucosides with Rare Coupling Patterns from the Roots of Polygonum multiflorum” (J Nat Prod, 2018)

Key:
[1] = test system: RAW264.7; assay: Cytotoxicity against LPS-stimulated mouse RAW264.7 cells assessed as effect on cell viability at 20 uM after 48 hrs by MTT assay; type: cell-based; details: raw264.7, 48 h
Procedure, shortened: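 Viability by MTT on RAW264.7 cells seeded at 4 × 10^4 per well and held 2 h at 37 °C in humidified 5% CO2. Cells were then treated for 48 h at 37 °C with LPS (200 ng/mL) together with serially diluted test compound.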

[2] = test system: RAW264.7; assay: Antiinflammatory activity in mouse RAW264.7 cells assessed as inhibition of LPS-stimulated nitric oxide production at 20 uM after 48 hrs by Griess assay relative to control; type: functional; details: RAW264.7, 48 h
Procedure, shortened: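 RAW264.7 cells seeded at 4 × 10^4 per well, held 2 h at 37 °C in humidified 5% CO2, then exposed to LPS (200 ng/mL) plus serially diluted test compound for 48 h at 37 °C. Supernatant was mixed 1:1 with Griess reagent, incubated 15 min, and absorbance read at 540 nm as a nitrite measure.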

Row | Compound | Activity [1] | inhibition at 20 µM [2]
1 | OC[C@H]1O[C@@H](Oc2c(O)cc(O)cc2[C@H]2[C@H](c3ccc(O)cc3)c3c(O)cc(O)c(O[C@@H]4O[C@H](CO)[C@@H](O)[C@H](O)[C@H]4O)c3C[C@H]2c2ccc(O)cc2)[C@H](O)[C@@H](O)[C@@H]1O | Non-Toxic | –
2 | OC[C@H]1O[C@@H](Oc2c(O)cc(O)cc2[C@H]2[C@H](c3ccc(O)cc3)[C@H](c3cc(O)cc(O)c3O[C@@H]3O[C@H](CO)[C@@H](O)[C@H](O)[C@H]3O)[C@H]2c2ccc(O)cc2)[C@H](O)[C@@H](O)[C@@H]1O | Non-Toxic | 22.4%
3 | OC[C@H]1O[C@@H](Oc2c(O)cc(O)cc2[C@@H]2[C@@H](c3ccc(O)cc3)[C@H](c3ccc(O)cc3)[C@H]2c2cc(O)cc(O)c2O[C@@H]2O[C@H](CO)[C@@H](O)[C@H](O)[C@H]2O)[C@H](O)[C@@H](O)[C@@H]1O | Non-Toxic | 22%
4 | OC[C@H]1O[C@@H](Oc2c(O)cc(O)cc2[C@@H]2[C@@H](c3ccc(O)cc3)c3c(O)cc(O)c(O[C@@H]4O[C@H](CO)[C@@H](O)[C@H](O)[C@H]4O)c3C[C@H]2c2ccc(O)cc2)[C@H](O)[C@@H](O)[C@@H]1O | Non-Toxic | –
5 | OC[C@H]1O[C@@H](Oc2c(O)cc(O)cc2[C@@H]2[C@@H](c3ccc(O)cc3)[C@@H](c3ccc(O)cc3)[C@@H]2c2cc(O)cc(O)c2O[C@@H]2O[C@H](CO)[C@@H](O)[C@H](O)[C@H]2O)[C@H](O)[C@@H](O)[C@@H]1O | Non-Toxic | 16.8%
6 | OC[C@H]1O[C@@H](Oc2c(O)cc(O)cc2[C@H]2[C@H](c3ccc(O)cc3)[C@@H](c3cc(O)cc(O)c3O[C@@H]3O[C@H](CO)[C@@H](O)[C@H](O)[C@H]3O)[C@@H]2c2ccc(O)cc2)[C@H](O)[C@@H](O)[C@@H]1O | Non-Toxic | 16.7%
7 | OC[C@H]1O[C@@H](Oc2c(O)cc(O)cc2[C@H]2[C@@H](c3ccc(O)cc3)c3c(O)cc(O)c(O[C@@H]4O[C@H](CO)[C@@H](O)[C@H](O)[C@H]4O)c3C[C@@H]2c2ccc(O)cc2)[C@H](O)[C@@H](O)[C@@H]1O | Non-Toxic | –
8 | C[C@@H]1C[C@H]2[C@@H]3CCC4=CC(=O)C=C[C@]4(C)[C@@]3(F)[C@@H](O)C[C@]2(C)[C@@]1(O)C(=O)CO [DEXAMETHASONE] | – | 60.9%
